Consider six compounds from ChEMBL document CHEMBL1125220 (J Med Chem, 1991).

pIC50: −log10 of the molar value.

The target in assay [1] is Glutamate receptor ionotropic, NMDA 2C (Rattus norvegicus, UniProt Q00961). The assay can be described thus: (§1) Compound was tested for its affinity towards PCP receptor in rat brain membrane [3H]MK-801 as radioligand. In kind it is cell membranes.
In assay [2] the target is T1, D(2) dopamine receptor (Rattus norvegicus, UniProt P61169). The experiment in a line: Compound was tested for its binding affinity towards dopamine receptor D2 by using [3H]domperidone as radioligand. The essentials:
(§2)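 Rat striatal membranes from frozen tissue, washed and resuspended in 50 mM Tris-HCl with 120 mM NaCl, 5 mM KCl, 2 mM CaCl2, 1 mM MgCl2 (pH 7.4 at 37 °C). Competition binding used [3H]SCH-23390 for D1 and [3H]domperidone for D2. IC50 ± SEM from duplicate or triplicate determinations.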

For assay [3], the target named is T2, D(1A) dopamine receptor (Rattus norvegicus, UniProt P18901). The experiment in a line: Binding affinity towards Dopamine receptor D1 in rat membranes using [3H]SCH-23390 as radioligand. The format is cell membranes.
For assay [4], the target named is T2, D(1A) dopamine receptor. The assay can be described thus: Binding affinity determined in radioreceptor binding assay by using [3H]SCH-23390 radioligand against dopamine receptor D1. The essentials:
as §2

Assay [5] addresses T1, D(2) dopamine receptor. The assay can be described thus: Compound was tested for its binding affinity towards Dopamine receptor D2 by using [3H]domperidone as radioligand.
For the next assay, the species on record is Rattus norvegicus. The assay is described as §1.

T1 sequence (P61169 whole entry): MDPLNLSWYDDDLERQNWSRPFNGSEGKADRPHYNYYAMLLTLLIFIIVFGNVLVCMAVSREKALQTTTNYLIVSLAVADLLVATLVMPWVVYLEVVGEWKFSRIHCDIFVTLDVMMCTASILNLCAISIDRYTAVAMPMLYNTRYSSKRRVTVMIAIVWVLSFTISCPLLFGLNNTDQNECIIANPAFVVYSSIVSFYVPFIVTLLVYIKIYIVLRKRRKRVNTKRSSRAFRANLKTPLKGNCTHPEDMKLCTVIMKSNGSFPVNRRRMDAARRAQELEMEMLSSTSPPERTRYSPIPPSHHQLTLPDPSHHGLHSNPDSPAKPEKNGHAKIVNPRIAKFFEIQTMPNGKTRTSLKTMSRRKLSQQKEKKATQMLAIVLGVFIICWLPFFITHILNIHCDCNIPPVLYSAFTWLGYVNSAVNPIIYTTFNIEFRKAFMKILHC
T2 sequence (P18901 whole entry): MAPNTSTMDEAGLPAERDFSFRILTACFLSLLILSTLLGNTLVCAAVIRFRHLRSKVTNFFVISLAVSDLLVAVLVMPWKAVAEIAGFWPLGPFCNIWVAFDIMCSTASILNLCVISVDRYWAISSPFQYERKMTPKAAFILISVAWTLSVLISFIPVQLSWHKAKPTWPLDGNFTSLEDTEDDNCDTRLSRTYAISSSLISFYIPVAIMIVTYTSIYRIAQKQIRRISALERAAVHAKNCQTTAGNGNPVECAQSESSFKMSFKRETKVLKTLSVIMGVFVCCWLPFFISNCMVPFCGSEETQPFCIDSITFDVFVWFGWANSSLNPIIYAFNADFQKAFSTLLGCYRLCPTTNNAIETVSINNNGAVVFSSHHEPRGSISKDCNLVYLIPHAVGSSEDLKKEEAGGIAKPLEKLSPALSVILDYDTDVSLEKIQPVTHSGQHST
Sequence of Glutamate receptor ionotropic, NMDA 2C (Q00961 whole entry): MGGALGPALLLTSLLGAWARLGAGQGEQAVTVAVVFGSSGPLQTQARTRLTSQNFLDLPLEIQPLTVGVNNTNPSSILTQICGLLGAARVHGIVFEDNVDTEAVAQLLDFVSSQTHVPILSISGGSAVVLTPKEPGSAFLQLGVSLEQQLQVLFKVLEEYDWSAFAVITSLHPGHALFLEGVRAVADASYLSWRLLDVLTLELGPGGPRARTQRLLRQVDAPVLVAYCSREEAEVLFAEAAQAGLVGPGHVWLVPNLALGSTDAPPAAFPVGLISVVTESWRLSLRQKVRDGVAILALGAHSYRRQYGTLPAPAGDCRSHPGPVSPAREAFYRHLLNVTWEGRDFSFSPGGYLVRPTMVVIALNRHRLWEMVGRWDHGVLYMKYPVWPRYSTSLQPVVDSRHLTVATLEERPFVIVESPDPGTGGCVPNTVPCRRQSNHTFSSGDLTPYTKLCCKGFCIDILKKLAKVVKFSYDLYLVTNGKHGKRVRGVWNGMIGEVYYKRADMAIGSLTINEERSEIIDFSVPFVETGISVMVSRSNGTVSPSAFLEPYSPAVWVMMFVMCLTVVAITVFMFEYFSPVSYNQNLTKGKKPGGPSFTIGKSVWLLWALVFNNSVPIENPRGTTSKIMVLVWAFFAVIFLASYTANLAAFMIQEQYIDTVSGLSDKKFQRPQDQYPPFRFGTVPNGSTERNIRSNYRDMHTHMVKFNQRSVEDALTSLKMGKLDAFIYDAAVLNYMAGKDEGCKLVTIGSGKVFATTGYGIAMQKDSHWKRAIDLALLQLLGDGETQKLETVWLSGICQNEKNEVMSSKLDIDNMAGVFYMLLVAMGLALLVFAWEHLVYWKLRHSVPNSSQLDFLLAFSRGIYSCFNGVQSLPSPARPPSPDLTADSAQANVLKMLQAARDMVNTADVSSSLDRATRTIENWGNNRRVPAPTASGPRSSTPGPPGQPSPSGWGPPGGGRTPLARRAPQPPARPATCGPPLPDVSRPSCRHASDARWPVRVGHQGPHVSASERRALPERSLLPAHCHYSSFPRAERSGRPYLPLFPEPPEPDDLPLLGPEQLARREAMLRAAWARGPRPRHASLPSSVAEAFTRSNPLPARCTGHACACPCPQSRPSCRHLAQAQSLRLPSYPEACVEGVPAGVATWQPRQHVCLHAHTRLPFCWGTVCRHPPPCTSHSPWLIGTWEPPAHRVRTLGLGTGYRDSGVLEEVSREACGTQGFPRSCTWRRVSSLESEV

With `c1ccc(CCCCN2CCN(c3ccccc3)CC2)cc1`, the pIC50 is below 5.00 in assay [1], 7.35 at D(2) dopamine receptor [2] and 5.55 on D(1A) dopamine receptor [3].

As to `c1ccc(N2CCN(CCCc3ccc4ccccc4c3)CC2)cc1`, the results for the pIC50 (in assay [1]; at D(2) dopamine receptor [2]) were below 5.00 and 6.80, respectively.

On to `c1ccc(CCCCCN2CCC(c3ccccc3)CC2)cc1`, for which the negative-log IC50 (pIC50) in assay [1] is below 5.00; at D(2) dopamine receptor [2], 6.68; at D(1A) dopamine receptor [4], below 5.00.

For `c1ccc(CCCN2CCC(c3ccccc3)CC2)cc1`, the negative-log IC50 (pIC50) is below 5.00 in assay [1], below 5.00 on D(1A) dopamine receptor [3] and 6.47 at D(2) dopamine receptor [5].

Turning to `c1ccc(CCCCN2CCC(c3ccccc3)CC2)cc1`, the pIC50 at D(1A) dopamine receptor [3] is below 5.00; on D(2) dopamine receptor [5], 6.78; in the assay listed under Rattus norvegicus it was below 5.00.

As to `OC1(c2ccccc2)CCN(CCCc2ccccc2)CC1`, the pIC50 at D(1A) dopamine receptor [3] was below 5.00; on D(2) dopamine receptor [5], 5.90; in the assay listed under Rattus norvegicus, below 5.00.
